This note sets out measurements from ChEMBL document CHEMBL4002591 (J Med Chem, 2017).

In data set [1] the target is Protein mono-ADP-ribosyltransferase PARP14 (Homo sapiens, UniProt Q460N5). As to the kind of experiment: Inhibition of PARP14 (unknown origin).
Data set [2] has as its target Poly [ADP-ribose] polymerase 2 (Homo sapiens, UniProt Q9UGN5). As to the kind of experiment: Inhibition of recombinant human N-terminal GST-tagged PARP2 (2 to 583 residues) expressed in baculovirus infected Sf9 cells measured after 1 hr by chemiluminescence assay.
In data set [3] the target is T1, Protein mono-ADP-ribosyltransferase PARP3 (Homo sapiens, UniProt Q9Y6F1).
T1 sequence (Q9Y6F1 whole entry): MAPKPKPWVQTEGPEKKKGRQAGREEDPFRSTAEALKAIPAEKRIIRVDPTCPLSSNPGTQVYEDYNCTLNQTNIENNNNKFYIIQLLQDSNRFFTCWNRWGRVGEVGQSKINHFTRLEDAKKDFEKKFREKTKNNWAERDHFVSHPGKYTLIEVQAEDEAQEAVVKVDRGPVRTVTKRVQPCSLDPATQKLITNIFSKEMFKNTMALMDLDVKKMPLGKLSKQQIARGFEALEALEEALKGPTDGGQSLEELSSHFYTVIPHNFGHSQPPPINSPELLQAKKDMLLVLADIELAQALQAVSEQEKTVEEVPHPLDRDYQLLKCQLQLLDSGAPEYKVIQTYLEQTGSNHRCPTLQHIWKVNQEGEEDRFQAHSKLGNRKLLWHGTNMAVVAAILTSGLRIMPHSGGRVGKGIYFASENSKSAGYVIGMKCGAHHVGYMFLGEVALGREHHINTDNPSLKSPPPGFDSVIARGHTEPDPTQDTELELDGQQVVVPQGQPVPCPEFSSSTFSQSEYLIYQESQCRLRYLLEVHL
As to the kind of experiment: Inhibition of PARP3 (unknown origin).

The target in data set [4] is T2, Poly [ADP-ribose] polymerase tankyrase-1 (Homo sapiens, UniProt O95271).
T2 sequence (O95271 whole entry): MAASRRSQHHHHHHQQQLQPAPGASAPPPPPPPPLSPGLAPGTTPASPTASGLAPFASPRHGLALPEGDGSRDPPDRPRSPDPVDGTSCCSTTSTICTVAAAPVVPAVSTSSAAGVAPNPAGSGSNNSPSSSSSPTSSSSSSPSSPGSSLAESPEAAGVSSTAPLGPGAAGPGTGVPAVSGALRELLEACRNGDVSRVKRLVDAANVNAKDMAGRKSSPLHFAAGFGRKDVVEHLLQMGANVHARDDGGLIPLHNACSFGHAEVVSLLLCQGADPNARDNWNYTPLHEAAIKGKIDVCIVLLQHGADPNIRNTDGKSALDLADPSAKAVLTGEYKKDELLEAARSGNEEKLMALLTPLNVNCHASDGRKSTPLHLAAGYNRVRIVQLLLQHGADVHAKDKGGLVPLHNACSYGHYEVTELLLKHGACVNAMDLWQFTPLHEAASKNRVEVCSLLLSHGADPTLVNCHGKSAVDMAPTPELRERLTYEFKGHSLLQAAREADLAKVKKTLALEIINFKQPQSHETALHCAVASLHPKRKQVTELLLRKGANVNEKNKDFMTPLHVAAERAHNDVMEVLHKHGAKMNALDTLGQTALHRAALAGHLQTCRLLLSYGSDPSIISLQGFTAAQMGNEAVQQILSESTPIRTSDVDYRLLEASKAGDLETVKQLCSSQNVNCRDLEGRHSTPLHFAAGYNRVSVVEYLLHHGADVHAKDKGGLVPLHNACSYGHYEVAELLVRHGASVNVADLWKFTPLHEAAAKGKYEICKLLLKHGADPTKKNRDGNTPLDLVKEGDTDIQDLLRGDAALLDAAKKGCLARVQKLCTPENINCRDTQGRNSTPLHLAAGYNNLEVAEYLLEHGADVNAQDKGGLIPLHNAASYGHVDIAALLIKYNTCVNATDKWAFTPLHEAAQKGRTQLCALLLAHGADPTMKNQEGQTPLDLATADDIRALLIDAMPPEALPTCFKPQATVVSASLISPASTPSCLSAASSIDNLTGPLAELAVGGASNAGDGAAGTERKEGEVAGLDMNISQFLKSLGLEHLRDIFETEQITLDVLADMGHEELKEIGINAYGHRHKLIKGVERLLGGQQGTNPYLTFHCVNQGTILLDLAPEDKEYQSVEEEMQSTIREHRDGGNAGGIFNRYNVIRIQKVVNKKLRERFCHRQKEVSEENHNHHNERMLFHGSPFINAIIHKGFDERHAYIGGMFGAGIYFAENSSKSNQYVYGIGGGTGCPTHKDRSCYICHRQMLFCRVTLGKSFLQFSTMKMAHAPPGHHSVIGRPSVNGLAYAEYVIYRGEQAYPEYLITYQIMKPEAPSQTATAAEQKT
As to the kind of experiment: Inhibition of recombinant human N-terminal GST-tagged TNKS1 (1001 to 1327 residues) expressed in baculovirus infected sf9 cells using TACS-Sapphire as substrate measured after 30 mins by colorimetric assay.

For data set [5], the target named is T3, Protein mono-ADP-ribosyltransferase PARP16 (Homo sapiens, UniProt Q8N5Y8).
T3 sequence (Q8N5Y8 whole entry): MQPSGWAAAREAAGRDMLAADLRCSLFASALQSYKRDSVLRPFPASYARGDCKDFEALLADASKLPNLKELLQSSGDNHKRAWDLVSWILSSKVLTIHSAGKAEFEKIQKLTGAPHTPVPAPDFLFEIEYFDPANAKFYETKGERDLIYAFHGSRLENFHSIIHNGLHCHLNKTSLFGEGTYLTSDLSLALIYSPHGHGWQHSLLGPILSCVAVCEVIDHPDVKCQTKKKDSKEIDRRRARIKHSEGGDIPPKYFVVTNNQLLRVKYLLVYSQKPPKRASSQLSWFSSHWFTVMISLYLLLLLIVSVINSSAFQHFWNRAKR
As to the kind of experiment: Inhibition of PARP16 (unknown origin).

Data set [6] can be described thus: Inhibition of tankyrase (unknown origin) expressed in TCF/LEF-HEK293 cells assessed as inhibition of Wnt/beta-catenin signaling pathway in Wnt3a conditioned medium measured after 20 hrs by luciferase reporter gene assay. Format: cell-based. Conditions: Homo sapiens. (Reporter assays use an easily measured gene product as a stand-in for the process of interest.)

Data set [7] deals with HEK293. As to the kind of experiment: Cytotoxicity against HEK293 cells by light microscopic analysis. Format: cell-based. Conditions: human. The method, boiled down: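 Viability of TCF/LEF reporter HEK293 cells was checked by light microscopy during the Wnt-signaling reporter assay.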
Data set [8] is filed under the species Mus musculus. As to the kind of experiment: Inhibition of TNKS in mouse 3T3L1 cells assessed as upregulation of GLUT4 by measuring increase in insulin-stimulated glucose uptake at 1 uM using 2-deoxy-D-[2,6-3H]glucose as substrate pretreated for 1 hr followed by insulin stimulation for 30 mins and subsequent addition of substrate measured after 5 mins by scintillation counter. Format: cell-based. Set-up: scale not given: the % may be the effect or the level left. In a few lines:
(§1)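 3T3-L1 fibroblasts were grown in DMEM and differentiated to adipocytes with insulin, dexamethasone and isobutylmethylxanthine, then used 10-12 d later. Cells were serum-starved 2 h at 37°C and given compound for 1 h. After KRH washes (pH 7.4), cells were held 30 min with compound, with or without 100 nM insulin. 2-Deoxy-D-[2,6-³H]glucose was added for 5 min.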

Data set [9] deals with 3T3-L1. As to the kind of experiment: Effect on glucose uptake in mouse 3T3L1 cells at 1 uM using 2-deoxy-D-[2,6-3H]glucose as substrate pretreated for 1 hr followed substrate addition measured after 5 mins by scintillation counter. Format: ADME, cell-based. The settings on record: 3t3-l1, 5 min. In a few lines:
as §1

SMILES strings stand for the structures. A value given as a limit tells only on which side of the number the result lay.

Sequence of Poly [ADP-ribose] polymerase 2 (Q9UGN5 whole entry, the tested form may be a part): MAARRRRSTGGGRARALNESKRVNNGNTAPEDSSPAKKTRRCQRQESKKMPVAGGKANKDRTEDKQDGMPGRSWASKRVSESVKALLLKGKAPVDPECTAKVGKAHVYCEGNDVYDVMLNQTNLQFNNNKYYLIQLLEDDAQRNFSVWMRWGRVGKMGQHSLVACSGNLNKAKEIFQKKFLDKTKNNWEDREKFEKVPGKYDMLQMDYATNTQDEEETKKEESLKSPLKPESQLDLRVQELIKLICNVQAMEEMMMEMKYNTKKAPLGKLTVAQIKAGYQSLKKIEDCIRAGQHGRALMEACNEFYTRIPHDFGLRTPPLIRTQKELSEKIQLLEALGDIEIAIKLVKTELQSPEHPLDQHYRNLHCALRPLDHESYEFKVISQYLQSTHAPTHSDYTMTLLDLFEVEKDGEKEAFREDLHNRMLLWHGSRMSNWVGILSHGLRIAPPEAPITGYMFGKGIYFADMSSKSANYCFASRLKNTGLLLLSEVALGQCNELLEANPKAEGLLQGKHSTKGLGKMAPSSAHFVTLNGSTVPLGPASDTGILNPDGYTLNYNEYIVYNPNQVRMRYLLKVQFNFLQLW
Sequence of Protein mono-ADP-ribosyltransferase PARP14 (Q460N5 whole entry, the tested form may be a part): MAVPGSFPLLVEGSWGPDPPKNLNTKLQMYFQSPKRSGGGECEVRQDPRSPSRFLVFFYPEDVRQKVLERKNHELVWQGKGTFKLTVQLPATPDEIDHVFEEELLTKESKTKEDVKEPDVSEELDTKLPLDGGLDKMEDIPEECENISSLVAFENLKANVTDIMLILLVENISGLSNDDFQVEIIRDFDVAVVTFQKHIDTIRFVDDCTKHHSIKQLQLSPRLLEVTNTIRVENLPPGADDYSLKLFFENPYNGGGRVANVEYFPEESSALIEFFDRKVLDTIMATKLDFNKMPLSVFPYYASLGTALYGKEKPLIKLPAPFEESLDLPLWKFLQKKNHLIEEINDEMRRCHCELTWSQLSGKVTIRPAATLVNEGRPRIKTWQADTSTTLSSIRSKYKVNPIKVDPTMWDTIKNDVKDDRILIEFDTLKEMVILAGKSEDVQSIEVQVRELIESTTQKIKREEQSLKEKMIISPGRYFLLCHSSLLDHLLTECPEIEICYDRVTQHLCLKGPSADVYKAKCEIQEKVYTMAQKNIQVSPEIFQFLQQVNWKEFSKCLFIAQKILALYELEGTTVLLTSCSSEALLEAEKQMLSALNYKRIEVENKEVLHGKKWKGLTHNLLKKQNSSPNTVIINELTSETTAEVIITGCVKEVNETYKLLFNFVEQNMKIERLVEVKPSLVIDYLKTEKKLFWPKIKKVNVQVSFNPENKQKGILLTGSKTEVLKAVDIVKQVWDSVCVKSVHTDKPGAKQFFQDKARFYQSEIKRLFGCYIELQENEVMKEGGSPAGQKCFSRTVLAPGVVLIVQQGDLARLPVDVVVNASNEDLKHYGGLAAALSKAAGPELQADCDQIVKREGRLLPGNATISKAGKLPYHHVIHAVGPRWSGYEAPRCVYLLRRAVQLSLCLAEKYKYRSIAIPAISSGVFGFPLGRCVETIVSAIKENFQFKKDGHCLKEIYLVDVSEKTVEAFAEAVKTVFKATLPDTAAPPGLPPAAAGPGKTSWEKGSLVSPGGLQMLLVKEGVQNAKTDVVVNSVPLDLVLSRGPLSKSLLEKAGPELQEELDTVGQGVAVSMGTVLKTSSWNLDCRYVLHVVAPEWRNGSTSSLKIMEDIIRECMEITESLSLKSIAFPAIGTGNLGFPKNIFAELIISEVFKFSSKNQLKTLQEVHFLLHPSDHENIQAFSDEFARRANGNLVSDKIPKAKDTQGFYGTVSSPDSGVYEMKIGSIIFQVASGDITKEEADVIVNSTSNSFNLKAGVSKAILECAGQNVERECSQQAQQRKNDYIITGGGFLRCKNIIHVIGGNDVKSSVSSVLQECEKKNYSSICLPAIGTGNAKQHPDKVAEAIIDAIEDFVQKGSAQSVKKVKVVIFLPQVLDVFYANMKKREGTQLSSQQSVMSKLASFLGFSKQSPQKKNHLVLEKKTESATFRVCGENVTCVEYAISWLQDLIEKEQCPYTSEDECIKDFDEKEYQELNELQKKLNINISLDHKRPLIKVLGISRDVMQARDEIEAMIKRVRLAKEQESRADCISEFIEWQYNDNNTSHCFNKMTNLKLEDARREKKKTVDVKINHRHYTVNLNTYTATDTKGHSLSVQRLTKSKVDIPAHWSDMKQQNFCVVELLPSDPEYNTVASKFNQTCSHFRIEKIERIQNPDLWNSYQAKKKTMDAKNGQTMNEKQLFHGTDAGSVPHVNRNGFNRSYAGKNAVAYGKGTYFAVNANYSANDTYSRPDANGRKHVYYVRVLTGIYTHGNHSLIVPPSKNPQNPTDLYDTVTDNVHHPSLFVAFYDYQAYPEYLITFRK

Turning to `Cc1cccc2c(=O)[nH]c(CCC(=O)Nc3ccc(C(=O)Nc4cccc5cccnc45)cc3)nc12`, the IC50 was > 100 µM in data set [1]; 11.6 µM in [2]; 45 µM in data set [3]; 0.0051 µM in data set [4]; > 100 µM in data set [5]; 0.037 µM in data set [6] (read-out: IC50). The IC50 in [6] (read-out: pIC50 (converted)) was 0.0372 µM. The Activity result is “Non-Toxic” in [7], 20% in data set [8] and “Non-Toxic” in data set [9].

In the case of `O=C(CCc1nc2ccccc2c(=O)[nH]1)Nc1ccc(C(=O)Nc2cccc3cccnc23)cc1`, the IC50 in data set [1] is > 100 µM; in data set [2] it was 6.9 µM; in [3], 40 µM; in data set [4], 0.0091 µM; in data set [5], > 100 µM; in [6] (read-out: IC50) it was 0.029 µM. For the same compound, the IC50 in data set [6] (read-out: pIC50 (converted)) is 0.0288 µM. In addition, the Activity entry is “Non-Toxic” in data set [7], 20% in data set [8] and “Non-Toxic” in [9].
